Data as given in ChEMBL document CHEMBL1146489, “Aspochalasins I, J, and K: three new cytotoxic cytochalasans of Aspergillus flavipes from the rhizosphere of Ericameria laricifolia of the Sonoran Desert” (J Nat Prod, 2004).

Legend:
Assay type in all cases: functional, cell-based
NCI-H460 = test: Cytotoxicity against human NCI-H460 cells after 48 hrs by MTT assay; conditions: NCI-H460, 48 h
Outline: (§1)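 Human tumour cells (NCI-H460 lung, MCF-7 breast, SF-268 glioma) exposed to compounds for 48 h in RPMI 1640 with 10% fetal bovine serum; viability read by tetrazolium-based colorimetric MTT assay.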

MCF7 = test: Cytotoxicity against human MCF7 cells after 48 hrs by MTT assay; conditions: MCF7, 48 h; outline: as §1
SF-268 = test: Cytotoxicity against human SF268 cells after 48 hrs by MTT assay; conditions: SF-268, 48 h; outline: as §1

SMILES	IC50 (NCI-H460) [µM]	IC50 (MCF7) [µM]	IC50 (SF-268) [µM]
CC1=C[C@@H]2/C=C(\C)CCCC(O)/C=C/C(=O)[C@]23C(=O)N[C@@H](CC(C)C)[C@@H]3[C@@H]1C (stereo partly drawn)	3.5	5	9.5
CC1=C[C@@H]2/C=C(\C)CC[C@H](O)[C@@H](O)/C=C/C(=O)[C@]23C(=O)N[C@@H](CC(C)C)[C@@H]3[C@@H]1C [ASPOCHALASIN C]	5	7.7	3.9
CC1=C[C@@H]2/C=C(\C)CC[C@H](O)[C@H](O)/C=C/C(=O)[C@]23C(=O)N[C@@H](CC(C)C)[C@@H]3[C@@H]1C [ASPOCHALASIN D]	3.4	5.3	5
CC1=C[C@@H]2/C=C(\C)CC[C@H](O)[C@H](O)[C@@H](O)CC(=O)[C@]23C(=O)N[C@@H](CC(C)C)[C@@H]3[C@@H]1C [ASPOCHALASIN E]	31.5	30.4	52.6
CC1=C[C@@H]2/C=C(\C)CC[C@H](O)[C@H](O)/C=C/C(=O)O[C@]23C(=O)N[C@@H](CC(C)C)[C@@H]3[C@@H]1C [ASPOCHALASIN I]	22.1	33.4	19.9
CC1=C[C@@H]2/C=C(\C)CCC[C@H](O)/C=C/C(=O)O[C@]23C(=O)N[C@@H](CC(C)C)[C@@H]3[C@@H]1C [ASPOCHALASIN J]	55.2	14.9	13.4
CO[C@H]1[C@@H](O)CC/C(C)=C/[C@H]2C=C(C)[C@@H](C)[C@H]3[C@H](CC(C)C)NC(=O)[C@]32C(=O)C[C@@H]1O [ASPOCHALASIN K]	14.3	13.1	19.9
CC(=O)O[C@H]1C(=O)[C@@]2(C)[C@H]([C@H](OC(=O)c3ccccc3)[C@]3(O)C[C@H](OC(=O)[C@H](O)[C@@H](NC(=O)c4ccccc4)c4ccccc4)C(C)=C1C3(C)C)[C@]1(OC(C)=O)CO[C@@H]1C[C@@H]2O [PACLITAXEL]	0.0095		0.0217
